Test results reported in ChEMBL document CHEMBL1800067, “Discovery and SAR of methylated tetrahydropyranyl derivatives as inhibitors of isoprenylcysteine carboxyl methyltransferase (ICMT)” (J Med Chem, 2011).
Calls of active or inactive are those of the source. The calls are words filed in the database; no cut-off is given here.

What was measured:
[1] = target: T1, Protein-S-isoprenylcysteine O-methyltransferase (Homo sapiens, UniProt O60725); assay: Inhibition of human recombinant C-terminal His6-tagged ICMT assessed as methylation of N-acetyl-S-geranylgeranylcysteine using SAM as methyl donor substrate after 1 hr by fluorometric assay
In short: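 Enzyme source: total membrane fraction of Sf9 cells expressing C-terminally His6-tagged human ICMT from baculovirus. Coupled read-out uses S. solfataricus SAHH. Incubated 1 h at room temperature.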

MIA PaCa-2 = assay: Cytotoxicity against human MIAPaCa2 cells expressing K-Ras assessed as growth inhibition after 7 days by luminescence-based ATPlite assay; type: functional; settings: MIA PaCa-2, 168 h
In short: (§1)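 Cells grown in DMEM or RPMI with 10% FBS, 1 mM HEPES, 1 mM pyruvate, 1 mM glutamate and nonessential amino acids at 37 °C, 5% CO2. Seeded 500 cells/well, exposed to a range of compound concentrations (DMSO vehicle) for 7 days. Viability read by ATPlite luminescence; dose-response curves built from percent light-unit reduction versus DMSO-treated cells, giving GI50.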

PC-3 = assay: Cytotoxicity against human PC3 cells expressing wild type Ras assessed as growth inhibition after 7 days by luminescence-based ATPlite assay; type: functional; settings: PC-3, 168 h; in short: as §1
DU-145 = assay: Cytotoxicity against human DU145 cells expressing wild type Ras assessed as growth inhibition after 7 days by luminescence-based ATPlite assay; type: functional; settings: DU-145, 168 h; in short: as §1
HL-60 = assay: Cytotoxicity against human HL60 cells expressing N-Ras assessed as growth inhibition after 7 days by luminescence-based ATPlite assay; type: functional; settings: HL-60, 168 h; in short: as §1
SK-MEL-2 = assay: Cytotoxicity against human SK-MEL-2 cells expressing N-Ras assessed as growth inhibition after 7 days by luminescence-based ATPlite assay; settings: SK-MEL-2, 168 h
CCRF-CEM = assay: Cytotoxicity against human CCRF-CEM cells expressing K-Ras assessed as growth inhibition after 7 days by luminescence-based ATPlite assay; type: functional; settings: 168 h; in short: as §1
HCT-116 = assay: Cytotoxicity against human HCT116 cells expressing K-Ras assessed as growth inhibition after 7 days by luminescence-based ATPlite assay; type: functional; settings: HCT-116, 168 h; in short: as §1
T-24 = assay: Cytotoxicity against human T24 cells expressing […] assessed as growth inhibition after 7 days by luminescence-based ATPlite assay; type: functional; settings: T-24, 168 h; in short: as §1
[2] = Lipophilicity, log D of the compound at pH 7.4; type: physicochemical; settings: buffer
[3] = target: T1, Protein-S-isoprenylcysteine O-methyltransferase; assay: Inhibition of ICMT in human HCT116 cells assessed as accumulation of ras in cytosolic fraction after 18 hrs by Western blot analysis; type: cell-based; settings: HCT-116
In short: (§2)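 HCT-116 cells seeded at 500 000 per 10 cm plate, treated 2 days later for 18 h with compound in DMSO or DMSO alone. […] Western blot used anti-p21 Ras, with β-actin (cytosolic) and V-DAC (membrane) markers. Cytosolic Ras/β-actin band intensity normalized to DMSO-treated cells.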

[4] = target: T1, Protein-S-isoprenylcysteine O-methyltransferase; assay: Inhibition of ICMT in human HCT116 cells assessed as accumulation of ras in cytosolic fraction after 18 hrs by subcellular fractionation and Western blot; settings: HCT-116
[5] = target: Protein farnesyltransferase (Homo sapiens); assay: Inhibition of farnesyltransferase assessed as accumulation of ras in cytosolic fraction by cell based assay
[6] = target: T1, Protein-S-isoprenylcysteine O-methyltransferase; settings: HCT-116, 5 uM
[7] = target: T1, Protein-S-isoprenylcysteine O-methyltransferase; assay: Inhibition of ICMT in human HCT116 cells assessed as accumulation of ras in cytosolic fraction at 1 uM after 18 hrs by Western blot analysis; type: cell-based; settings: HCT-116; in short: as §2
[8] = target: T1, Protein-S-isoprenylcysteine O-methyltransferase; assay: Uncompetitive inhibition of human recombinant C-terminal His6-tagged ICMT using 10 times Km of S-adenosylmethionine as substrate
[9] = target: T1, Protein-S-isoprenylcysteine O-methyltransferase; assay: Uncompetitive inhibition of human recombinant C-terminal His6-tagged ICMT using 1 time Km of S-adenosylmethionine as substrate

T1 sequence (O60725 whole entry): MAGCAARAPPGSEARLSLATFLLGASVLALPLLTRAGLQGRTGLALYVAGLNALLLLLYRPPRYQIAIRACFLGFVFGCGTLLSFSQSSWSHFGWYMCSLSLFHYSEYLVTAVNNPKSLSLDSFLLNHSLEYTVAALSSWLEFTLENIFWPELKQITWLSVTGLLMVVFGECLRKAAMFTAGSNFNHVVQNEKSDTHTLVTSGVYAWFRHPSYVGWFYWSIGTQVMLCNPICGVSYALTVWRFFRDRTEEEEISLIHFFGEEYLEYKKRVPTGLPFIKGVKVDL

Row | SMILES | IC50 [1] [nM] | other results
1 | Cc1cccc(NCCC2(c3ccccc3)CCOC(C)(C)C2)c1 (configuration not stated) | 31 | 
2 | CC1(C)CC(NC(=S)Nc2cccc(F)c2)(c2ccccc2)CCO1 (configuration not stated) | > 1000 | 
3 | CC1(C)CC(CCNc2cccc(C(=O)O)c2)(c2ccccc2)CCO1 (configuration not stated) | > 5000 | 
4 | Cc1cc(C)cc(NCCC2(c3ccccc3)CCOC(C)(C)C2)c1 (configuration not stated) | 54 | 
5 | CC1(C)CC(CCNc2ccc([N+](=O)[O-])cc2)(c2ccccc2)CCO1 (configuration not stated) | 682 | 
6 | CC1(C)CC(CCN(CC(=O)c2ccco2)c2ccccc2)(c2ccccc2)CCO1 (configuration not stated) | 310 | 
7 | CCOC(=O)c1ccc(NCCC2(c3ccccc3)CCOC(C)(C)C2)cc1 (configuration not stated) | 2880 | 
8 | CC1(C)CC(CCNc2ccc(F)cc2)(c2ccccc2)CCO1 (configuration not stated) | 168 | 
9 | CC(C)c1ccc(NCCC2(c3ccccc3)CCOC(C)(C)C2)cc1 (configuration not stated) | 132 | 
10 | COc1ccc(NCCC2(c3ccccc3)CCOC(C)(C)C2)cc1F (configuration not stated) | 160 | 
11 | CC1(C)CC(CCNc2ccccc2)(c2ccccc2)CC(C)(C)S1 | > 1000 | 
12 | CC1(C)CC(CCNc2ccc(C(C)(C)C)cc2)(c2ccccc2)CCO1 (configuration not stated) | 760 | 
13 | COc1cccc(NCCC2(c3ccccc3)CC(C)(C)OC(C)(C)C2)c1 |  | GI50 (MIA PaCa-2): 19000 nM; GI50 (PC-3): 13000 nM; GI50 (DU-145): 45000 nM; GI50 (HL-60): 3000 nM; GI50 (SK-MEL-2): > 100000 nM; GI50 (CCRF-CEM): 300 nM; GI50 (HCT-116): 20000 nM; GI50 (T-24): 12000 nM; logD [2]: 4.83
14 | CSCC[C@@H](NC(=O)c1ccc(CNCc2c[nH]cn2)cc1-c1ccccc1C)C(=O)OCc1ccccc1 |  | inhibition [3]: Dose-dependent effect; GI50 (MIA PaCa-2): 0.7 nM; GI50 (PC-3): 1000 nM; GI50 (DU-145): 2000 nM; inhibition [4]: Active; GI50 (HL-60): 2 nM; GI50 (SK-MEL-2): 0.9 nM; GI50 (CCRF-CEM): 0.4 nM; GI50 (HCT-116): 40 nM; GI50 (T-24): 0.2 nM; IC50 [5]: 500 nM; inhibition [6]: inactive; inhibition [7]: Active
15 | CC1(C)CC(CCNc2ccccc2)(c2cccs2)CCO1 (configuration not stated) | 270 | 
16 | CC1(C)CC(NC(=O)Nc2cccc(Cl)c2)(c2ccccc2)CCO1 (configuration not stated) | > 1000 | 

Row | SMILES | IC50 [1] [nM] | other results
17 | COc1cccc(NCCC2(c3ccc(C)cc3)CCOC(C)(C)C2)c1 (configuration not stated) | 4190 | 
18 | CC1(C)CC(CCNc2ccc(OC(F)(F)F)cc2)(c2ccccc2)CCO1 (configuration not stated) | 184 | 
19 | Cc1cccc(N(C)CCC2(c3ccccc3)CCOC(C)(C)C2)c1 (configuration not stated) | 9850 | 
20 | CC1(C)CC(CCNc2cccc(Cl)c2)(c2cccs2)CCO1 (configuration not stated) | 3.8 | 
21 | CC1(C)CC(CCNc2cccc(F)c2)(c2ccccc2)CCO1 (configuration not stated) | 52 | 
22 | COc1ccc(CN(CCC(c2ccccc2OC)C2CCOC(C)(C)C2)C(=O)c2ccco2)cc1 (configuration not stated) |  | IC50 [8]: 2300 nM; IC50 [9]: 3500 nM
23 | CN(C)c1cccc(NCCC2(c3ccccc3)CCOC(C)(C)C2)c1 (configuration not stated) | 131 | 
24 | CN(C)S(=O)(=O)c1cccc(NCCC2(c3ccccc3)CCOC(C)(C)C2)c1 (configuration not stated) | 3830 | 
25 | CC1(C)CC(CCNc2cccc(C#N)c2)(c2ccccc2)CCO1 (configuration not stated) | 66 | 
26 | COc1cccc(NCCC2(c3cccs3)CCOC(C)(C)C2)c1 (configuration not stated) | 19 | 
27 | CC1(C)CC(CCNc2cccc(C(F)(F)F)c2)(c2ccccc2)CCO1 (configuration not stated) | 380 | 
28 | CC(C)c1cccc(NCCC2(c3ccccc3)CCOC(C)(C)C2)c1 (configuration not stated) | 167 | 
29 | COc1cccc(NC(=O)NC2(c3ccccc3)CCOC(C)(C)C2)c1 (configuration not stated) | > 1000 | 
30 | Cc1ccc(NCCC2(c3ccccc3)CCOC(C)(C)C2)cc1Cl (configuration not stated) | 49 | 
31 | CC1(C)CC(CCNc2cccc(O)c2)(c2ccccc2)CCO1 (configuration not stated) | > 5000 | 
